Experimental data published in ChEMBL document CHEMBL1130175, “Sulfated galactocerebrosides as potential antiinflammatory agents” (J Med Chem, 1997).

Biological target: T1, P-selectin (Homo sapiens, UniProt P16109)
T1 sequence (P16109 whole entry): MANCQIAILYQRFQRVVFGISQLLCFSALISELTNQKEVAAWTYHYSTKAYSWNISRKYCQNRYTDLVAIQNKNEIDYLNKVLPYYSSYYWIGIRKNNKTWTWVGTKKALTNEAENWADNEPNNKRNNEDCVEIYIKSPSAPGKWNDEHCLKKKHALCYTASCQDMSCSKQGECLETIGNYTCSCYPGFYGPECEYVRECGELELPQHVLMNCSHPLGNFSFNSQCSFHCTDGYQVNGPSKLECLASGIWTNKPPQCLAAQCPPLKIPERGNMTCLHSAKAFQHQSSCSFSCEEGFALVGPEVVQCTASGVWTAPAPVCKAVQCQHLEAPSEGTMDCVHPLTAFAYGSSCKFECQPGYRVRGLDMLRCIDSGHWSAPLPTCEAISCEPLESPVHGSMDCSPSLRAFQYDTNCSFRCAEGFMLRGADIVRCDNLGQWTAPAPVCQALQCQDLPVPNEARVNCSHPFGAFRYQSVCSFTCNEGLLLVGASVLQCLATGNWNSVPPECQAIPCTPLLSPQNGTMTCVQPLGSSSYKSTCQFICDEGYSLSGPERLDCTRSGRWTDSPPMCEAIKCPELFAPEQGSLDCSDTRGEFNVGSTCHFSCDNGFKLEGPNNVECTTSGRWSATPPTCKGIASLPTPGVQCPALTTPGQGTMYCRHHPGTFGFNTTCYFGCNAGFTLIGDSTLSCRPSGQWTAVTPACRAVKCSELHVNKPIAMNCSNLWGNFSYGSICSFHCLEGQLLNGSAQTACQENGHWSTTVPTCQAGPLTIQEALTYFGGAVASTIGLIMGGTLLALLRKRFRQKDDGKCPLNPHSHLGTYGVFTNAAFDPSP
Assay: In vitro inhibitory concentration against Selectin P in a cell-free binding assay
Method in brief: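 Soluble P-selectin receptor globulin (lectin, EGF and two complement repeat domains fused to an Ig tail), premixed with HRP-conjugated goat anti-human IgG. The complex was incubated on sulfatide-coated ELISA plates with or without test compound, 0.5% DMSO final. Read-out was TMB colour at 450 nm. Eight 2-fold dilutions were tested, mean of duplicates, and IC50 was interpolated from the linear part of the log dose-response curve.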

IC50 | Compound
100 nM | CCCCCCCCCCCCC/C=C/[C@@H](O)[C@H](CO[C@@H]1O[C@@H](CO)[C@@H](O)[C@H](OS(=O)(=O)O)[C@@H]1OS(=O)(=O)O)NC(=O)CCCCCCCCCCCCCCC
1300 nM | CCCCCCCCCCCCC/C=C/[C@@H](OC(=O)c1ccccc1)[C@H](CO[C@@H]1O[C@@H](COS(=O)(=O)O)[C@@H](OC(C)=O)[C@H](OS(=O)(=O)O)[C@@H]1OC(=O)c1ccccc1)NC(=O)CCCCCCCCCCCCCCC
900 nM | CCCCCCCCCCCCC/C=C/[C@@H](OC(=O)c1ccccc1)[C@H](CO[C@@H]1O[C@@H](COS(=O)(=O)O)[C@@H](O)[C@H](O)[C@@H]1OS(=O)(=O)O)NC(=O)CCCCCCCCCCCCCCC
12000 nM | CCCCCCCCCCCCC/C=C/[C@@H](O)[C@H](CO[C@@H]1O[C@@H](COS(=O)(=O)O)[C@@H](O)[C@H](O)[C@@H]1O)NC(=O)CCCCCCCCCCCCCCC
2400 nM | CCCCCCCCCCCCC/C=C/[C@@H](O)[C@H](CO[C@@H]1O[C@@H](COS(=O)(=O)O)[C@@H](O)[C@H](OS(=O)(=O)O)[C@@H]1O)NC(=O)CCCCCCCCCCCCCCC
1200 nM | CCCCCCCCCCCCC/C=C/[C@@H](O)[C@H](CO[C@@H]1O[C@@H](COS(=O)(=O)O)[C@@H](O)[C@H](O)[C@@H]1OS(=O)(=O)O)NC(=O)CCCCCCCCCCCCCCC
100 nM | CCCCCCCCCCCCC/C=C/[C@@H](OC(=O)c1ccccc1)[C@H](CO[C@@H]1O[C@@H](CO)[C@@H](O)[C@H](OS(=O)(=O)O)[C@@H]1OS(=O)(=O)O)NC(=O)CCCCCCCCCCCCCCC
600 nM | CCCCCCCCCCCCC/C=C/[C@@H](O)[C@H](CO[C@@H]1O[C@@H](CO)[C@@H](O)[C@H](OS(=O)(=O)O)[C@@H]1O)NC(=O)CCCCCCCCCCCCCCC
12500 nM | CCCCCCCCCCCCC/C=C/[C@@H](O)[C@H](CO[C@@H]1O[C@@H](CO)[C@@H](OS(=O)(=O)O)[C@H](O)[C@@H]1O)NC(=O)CCCCCCCCCCCCCCC
1700 nM | CCCCCCCCCCCCC/C=C/[C@@H](O)[C@H](CO[C@@H]1O[C@@H](COS(=O)(=O)O)[C@@H](OS(=O)(=O)O)[C@H](O)[C@@H]1O)NC(=O)CCCCCCCCCCCCCCC
2500 nM | CCCCCCCCCCCCC/C=C/[C@@H](O)[C@H](CO[C@@H]1O[C@@H](CO)[C@@H](O)[C@H](O)[C@@H]1OS(=O)(=O)O)NC(=O)CCCCCCCCCCCCCCC
> 50000 nM | CCCCCCCCCCCCC/C=C\C(O)C(CO)NC(=O)O[C@@H]1O[C@H](CO)[C@H](O)[C@H](O)[C@H]1O (some centres not stated) [GALACTOCEREBROSIDE]
